ChEMBL document CHEMBL4715780, “Biological evaluation of tetracationic compounds based on two 1,4-diazabicyclo[2.2.2]octane moieties connected by different linkers” (Bioorg Med Chem, 2016)
Values after ≈ are worked out from the molar mass of the structure shown.

Key:
Pseudomonas aeruginosa [1] = assay: Antibacterial activity against Pseudomonas aeruginosa ATCC 9027 assessed as concentration required to inhibit visible growth by CLSI protocol based serial microdilution method; assay type: functional
Candida albicans [2] = assay: Antifungal activity against Candida albicans CEMTC 34 assessed as fungal growth inhibition by CLSI protocol based serial microdilution method; assay type: functional
How it was run: (§1)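 Candida albicans grown in Sabouraud dextrose broth with two-fold serial compound dilutions from water stocks; final inoculum about 5 × 10⁵ CFU/mL. Incubated at 37 °C with orbital shaking (580 rpm). MIC is the lowest concentration preventing growth, by absorbance at 595 nm. MFC is the lowest concentration with no visible growth. Duplicates in two separate experiments.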

Influenza A virus = assay: Antiviral activity against Influenza A virus (A/Puerto Rico/8/34 (H1N1) infected in MDCK cells assessed as decrease in viral titer preincubated for 1 hr followed by viral infection and cultivated for 48 hrs followed by supernatant transferred to chicken erythrocyte for 1 hr followed by measuring ability to cause positive hemagglutination; assay type: functional, organism-based; conditions: A/Puerto Rico/8/1934(H1N1)
How it was run: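 MDCK monolayers in MEM were pre-incubated with compound for 1 h at 37 °C, then infected with 10-fold virus dilutions (10⁻¹–10⁻⁶) and held 48 h at 37 °C, 5% CO₂. Supernatant was mixed with an equal volume of 1% chicken erythrocytes, 60 min at room temperature. Titre was taken from the highest dilution giving full agglutination (log₁₀ EID₅₀). Triplicate per concentration.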

Enterococcus faecalis [3] = assay: Antibacterial activity against Enterococcus faecalis ATCC 51299 assessed as concentration required to inhibit visible growth by CLSI protocol based serial microdilution method; assay type: functional
Escherichia coli [4] = assay: Antibacterial activity against Escherichia coli ATCC 25922 assessed as bacterial growth inhibition by CLSI protocol based serial microdilution method; assay type: functional
Pseudomonas aeruginosa [5] = assay: Antibacterial activity against Pseudomonas aeruginosa ATCC 9027 assessed as bacterial growth inhibition by CLSI protocol based serial microdilution method; assay type: functional
Proteus vulgaris [6] = assay: Antibacterial activity against Proteus vulgaris ATCC 6380 assessed as bacterial growth inhibition by CLSI protocol based serial microdilution method; assay type: functional
Salmonella typhimurium [7] = assay: Antibacterial activity against Salmonella enterica ATCC 14028 assessed as bacterial growth inhibition by CLSI protocol based serial microdilution method; assay type: functional, Salmonella enterica subsp. enterica serovar Typhimurium
Escherichia coli [8] = assay: Antibacterial activity against Escherichia coli ATCC 25922 assessed as concentration required to inhibit visible growth by CLSI protocol based serial microdilution method; assay type: functional
Candida albicans [9] = assay: Antifungal activity against Candida albicans CEMTC 34 assessed as concentration required to inhibit visible growth by CLSI protocol based serial microdilution method; assay type: functional; how it was run: as §1
Proteus vulgaris [10] = assay: Antibacterial activity against Proteus vulgaris ATCC 6380 assessed as concentration required to inhibit visible growth by CLSI protocol based serial microdilution method; assay type: functional
[11] = Cytotoxicity against MDCK cells assessed as cell death incubated for 48 hrs by MTT assay; assay type: cell-based, Canis lupus familiaris; conditions: dog
Enterococcus faecalis [12] = assay: Antibacterial activity against Enterococcus faecalis ATCC 51299 assessed as bacterial growth inhibition by CLSI protocol based serial microdilution method; assay type: functional
Salmonella typhimurium [13] = assay: Antibacterial activity against Salmonella enterica ATCC 14028 assessed as concentration required to inhibit visible growth by CLSI protocol based serial microdilution method; assay type: functional, Salmonella enterica subsp. enterica serovar Typhimurium
[14] = Selectivity index, ratio of CC50 for MDCK cells to EC50 for Influenza A virus (A/Puerto Rico/8/34 (H1N1)) infected in MDCK cells; assay type: toxicity, cell-based; conditions: dog, read-out: Ratio CC50/EC50
How it was run: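 Ratio of CC₅₀ to EC₅₀, both in MDCK cells, with cytotoxicity run in parallel with the antiviral assay. EC₅₀ is the concentration halving virus production (0.3 log₁₀ EID₅₀ titre drop). It was obtained after 1 h compound pre-incubation, infection, 48 h at 37 °C, and hemagglutination read-out with 1% chicken erythrocytes.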

Staphylococcus aureus [15] = assay: Antibacterial activity against […] Staphylococcus aureus ATCC 25923 assessed as bacterial growth inhibition by CLSI protocol based serial microdilution method; assay type: functional
Staphylococcus aureus [16] = assay: Antibacterial activity against […] Staphylococcus aureus ATCC 25923 assessed as concentration required to inhibit visible growth by CLSI protocol based serial microdilution method; assay type: functional
Citrobacter freundii [17] = assay: Antibacterial activity against Citrobacter freundii ATCC 8090 assessed as bacterial growth inhibition by CLSI protocol based serial microdilution method; assay type: functional
Citrobacter freundii [18] = assay: Antibacterial activity against Citrobacter freundii ATCC 8090 assessed as concentration required to inhibit visible growth by CLSI protocol based serial microdilution method; assay type: functional
[19] = Cytotoxicity against human MCF7 cells assessed as reduction in cell viability measured after 24 hrs by MTT assay; assay type: cell-based
How it was run: (§2)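 HEK293T or MCF-7 cells in IMDM with 10% FBS, seeded at 20,000 per well and grown overnight. Compounds at […] in fresh medium for 24 h at 37 °C, 5% CO₂. MTT then added for 4 h, precipitate dissolved overnight in SDS-HCl, absorbance read at 570 nm. Viability expressed relative to untreated cells, giving CC₅₀. Duplicate wells, at least two independent repeats.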

[20] = Cytotoxicity against HEK293T cells assessed as reduction in cell viability measured after 24 hrs by MTT assay; assay type: cell-based, HEK-293T; conditions: human; how it was run: as §2
[21] = Selectivity index, ratio of CC50 for HEK293T cells assessed as reduction in cell viability measured after 24 hrs by MTT assay to MIC for Candida albicans CEMTC 34 assessed as bacterial growth inhibition by CLSI protocol based serial microdilution method; assay type: toxicity; conditions: human, read-out: Selectivity Index
How it was run: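 SI = CC₅₀ (HEK293T) / MIC. HEK293T cells were seeded at 20,000/well overnight, then exposed to 10–250 µg/mL in IMDM with 10% FBS for 24 h. MTT was added for 4 h, solubilised with SDS-HCl, and read at 570 nm; duplicates, ≥2 independent runs. MIC came from two-fold dilutions in Sabouraud dextrose broth at ~5 × 10⁵ CFU/mL, 37 °C with shaking, read at 595 nm, in duplicate.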

[22] = Selectivity index, ratio of CC50 for HEK293T cells assessed as reduction in cell viability measured after 24 hrs by MTT assay to MIC for Escherichia coli ATCC 25922 assessed as bacterial growth inhibition by CLSI protocol based serial microdilution method; assay type: toxicity; conditions: human, read-out: Selectivity Index
[23] = Selectivity index, ratio of CC50 for HEK293T cells assessed as reduction in cell viability measured after 24 hrs by MTT assay to MIC for Enterococcus faecalis ATCC 51299 assessed as bacterial growth inhibition by CLSI protocol based serial microdilution method; assay type: toxicity; conditions: human, read-out: Selectivity Index
[24] = Selectivity index, ratio of CC50 for HEK293T cells assessed as reduction in cell viability measured after 24 hrs by MTT assay to MIC for Proteus vulgaris ATCC 6380 assessed as bacterial growth inhibition by CLSI protocol based serial microdilution method; assay type: toxicity; conditions: human, read-out: Selectivity Index
[25] = Selectivity index, ratio of CC50 for HEK293T cells assessed as reduction in cell viability measured after 24 hrs by MTT assay to MIC for Staphylococcus aureus ATCC 25923 assessed as bacterial growth inhibition by CLSI protocol based serial microdilution method; assay type: toxicity; conditions: human, read-out: Selectivity Index
[26] = Selectivity index, ratio of CC50 for HEK293T cells assessed as reduction in cell viability measured after 24 hrs by MTT assay to MIC for Pseudomonas aeruginosa ATCC 9027 assessed as bacterial growth inhibition by CLSI protocol based serial microdilution method; assay type: toxicity; conditions: human, read-out: Selectivity Index
[27] = Selectivity index, ratio of CC50 for HEK293T cells assessed as reduction in cell viability measured after 24 hrs by MTT assay to MIC for Citrobacter freundii ATCC 8090 assessed as bacterial growth inhibition by CLSI protocol based serial microdilution method; assay type: toxicity; conditions: human, read-out: Selectivity Index
[28] = Selectivity index, ratio of CC50 for HEK293T cells assessed as reduction in cell viability measured after 24 hrs by MTT assay to MIC for Salmonella enterica ATCC 14028 assessed as bacterial growth inhibition by CLSI protocol based serial microdilution method; assay type: toxicity; conditions: human, read-out: Selectivity Index

Row | SMILES | MBC (Pseudomonas aeruginosa [1]) [µg/mL] | MIC (Candida albicans [2]) [µg/mL] | EC50 (Influenza A virus) [µg/mL] | MBC (Enterococcus faecalis [3]) [µg/mL] | MIC (Escherichia coli [4]) [µg/mL] | MIC (Pseudomonas aeruginosa [5]) [µg/mL] | MIC (Proteus vulgaris [6]) [µg/mL] | MIC (Salmonella typhimurium [7]) [µg/mL] | MBC (Escherichia coli [8]) [µg/mL] | MFC (Candida albicans [9]) [µg/mL] | MBC (Proteus vulgaris [10]) [µg/mL] | CC50 at 48 h [11] [µg/mL] | MIC (Enterococcus faecalis [12]) [µg/mL] | MBC (Salmonella typhimurium [13]) [µg/mL] | selectivity ratio [14] | MIC (Staphylococcus aureus [15]) [µg/mL] | MBC (Staphylococcus aureus [16]) [µg/mL] | MIC (Citrobacter freundii [17]) [µg/mL] | MBC (Citrobacter freundii [18]) [µg/mL] | CC50 at 24 h [19] [µg/mL] | also measured
1 | C#CCOCCCCCN(CC[N+]12CC[N+](CCCCCCCCCCCC)(CC1)CC2)CC[N+]12CC[N+](CCCCCCCCCCCC)(CC1)CC2.[Cl-].[Cl-].[Cl-].[Cl-] | 12.5 | 25 | 10 | 3.1 | 3.1 | 6.3 | 100 | 3.1 | 3.1 | 25 | > 100 | 14.9 | 1.6 | 3.1 | 1 | 1.6 | 3.1 | 3.1 | 3.1 |  | 
2 | Clc1ccccc1C(c1ccccc1)(c1ccccc1)n1ccnc1 [CLOTRIMAZOLE] |  | 400 (≈ 1160 µM) |  |  |  |  |  |  |  | 400 (≈ 1160 µM) |  |  |  |  |  |  |  |  |  | 5 (≈ 14.5 µM) | CC50 at 24 h [20]: 7 µg/mL (≈ 20.3 µM); selectivity ratio at 24 h [21]: < 1
3 | CCCCCCCCCCCC[N+]12CC[N+](CC#CC[N+]34CC[N+](CCCCCCCCCCCC)(CC3)CC4)(CC1)CC2 | 12.5 | 12.5 | > 3 | 3.1 | 63 | 3.1 | 100 | 6.3 | 12.5 | 12.5 | > 100 | 4 | 1.6 | 12.5 | < 1 | 1.6 | 3.1 | 6.3 | 12 | 23 | selectivity ratio at 24 h [22]: 4; selectivity ratio at 24 h [23]: 14; CC50 at 24 h [20]: 22 µg/mL; selectivity ratio at 24 h [21]: 2; selectivity ratio at 24 h [24]: < 1; selectivity ratio at 24 h [25]: 14; selectivity ratio at 24 h [26]: 7; selectivity ratio at 24 h [27]: 4; selectivity ratio at 24 h [28]: 4
4 | O=C(O)c1cn(C2CC2)c2cc(N3CCNCC3)c(F)cc2c1=O [CIPROFLOXACIN] |  |  |  |  |  |  |  |  |  |  |  |  |  |  |  |  |  |  |  | 60 (≈ 181 µM) | CC50 at 24 h [20]: > 60 µg/mL
5 | CCCCCCCCCCCC[N+]12CC[N+](CCNCC[N+]34CC[N+](CCCCCCCCCCCC)(CC3)CC4)(CC1)CC2.[Cl-].[Cl-].[Cl-].[Cl-] | 6.3 | 12.5 | 2.2 | 1.6 | 16 | 1.6 | 50 | 1.6 | 3.1 | 12.5 | 50 | 7.7 | 0.8 | 3.1 | 4 | 0.6 | 12 | 3.1 | 3.1 |  | 
6 | CCCCCCCCCCCC[N+]12CC[N+](CCCCCCCC[N+]34CC[N+](CCCCCCCCCCCC)(CC3)CC4)(CC1)CC2 | 6.3 | 6.3 | 2.2 | 1.6 | 1.6 | 3.1 | 100 | 3.1 | 3.1 | 12.5 | > 100 | 4.5 | 1.6 | 6.3 | 2 | 0.6 | 1.6 | 3.1 | 6.3 |  | 
7 | CCCCCCCCCCCC[N+]12CC[N+](Cc3nnn(CCCCCN=[N+]=[N-])c3C[N+]34CC[N+](CCCCCCCCCCCC)(CC3)CC4)(CC1)CC2.[Cl-].[Cl-].[Cl-].[Cl-] | 6.3 | 12.5 | 4.2 | 1.6 | 1.6 | 3.1 | 50 | 1.6 | 3.1 | 12.5 | > 100 | 12.9 | 1.6 | 3.1 | 3 | 1.6 | 3.1 | 1.6 | 3.1 |  | 
8 | CCOC(=O)C1=C[C@@H](OC(CC)CC)[C@H](NC(C)=O)[C@@H](N)C1 [OSELTAMIVIR] |  |  | 0.3 (≈ 0.96 µM) |  |  |  |  |  |  |  |  | 300 (≈ 960 µM) |  |  | 1000 |  |  |  |  |  | 
9 | CCCCCCCCCCCC[N+]12CC[N+](Cc3nnn(CCCCC(=O)OC)c3C[N+]34CC[N+](CCCCCCCCCCCC)(CC3)CC4)(CC1)CC2.[Cl-].[Cl-].[Cl-].[Cl-] | 12.5 | 6.3 | > 11 | 3.1 | 3.1 | 6.3 | 100 | 3.1 | 3.1 | 12.5 | > 100 | 20.6 | 1.6 | 3.1 | < 2 | 1.6 | 3.1 | 1.6 | 3.1 |  | 
10 | CCCCCCCCCCCC[N+]12CC[N+](Cc3cccc(-c4ccccc4C[N+]45CC[N+](CCCCCCCCCCCC)(CC4)CC5)c3)(CC1)CC2 | 6.3 | 1.6 |  | 1.6 | 1.6 | 3.1 | 50 | 1.6 | 3.1 | 6.3 | 100 |  | 0.8 | 3.1 |  | 0.6 | 1.2 | 1.6 | 1.6 |  | 
